Data taken from PubChem BioAssay AID651651 (Broad Institute, 2012).
The source made the active and inactive calls.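 The calls were made as follows: active = signal-lowering compounds whose fitted half-effect concentration is no more than twice the top tested dose; inconclusive = flat curve with 30 to 70% inhibition, or poor fit; inactive = the rest.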

Assay: quencher artefacts in RAD54 branch migration readout – biochemical, Cy5 label, cherry-picked samples, artefact control for RAD54 inhibitor project, dose response (AID 651651)
How it was run: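 Material: human RAD54 protein; quantity: 30 nM RAD54 in the enzyme mix; dosing: pinned compound dose series, 10 mM stock solutions; incubation: 60 min reaction at room temperature after substrate addition; measured by: fluorescence of the Cy5-labelled DNA substrate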

| Compound | outcome |
| --- | --- |
| COc1ccc(S(=O)(=O)N(C)C[C@@H]2Oc3ccc(NC(=O)Nc4c(C)noc4C)cc3CC(=O)N([C@@H](C)CO)C[C@@H]2C)cc1 | inactive |
| COc1ccc(CN(C)C[C@@H]2Oc3ccc(NC(=O)Nc4c(C)noc4C)cc3C(=O)N([C@H](C)CO)C[C@H]2C)cc1 | inactive |
| C[C@@H]1CN([C@H](C)CO)C(=O)c2cc(NC(=O)Nc3ccc4c(c3)OCO4)ccc2O[C@H]1CN(C)C(=O)Nc1cccc2ccccc12 | inactive |
| Cc1ccc(S(=O)(=O)N(C)C[C@@H]2Oc3ccc(NC(=O)NC(C)C)cc3C(=O)N([C@H](C)CO)C[C@H]2C)cc1 | inactive |
| COCC(=O)Nc1ccc2c(c1)[C@H]1C[C@@H](CC(=O)NCc3ccccc3F)O[C@H](CO)[C@H]1O2 | inactive |
| C[C@H]1CN([C@@H](C)CO)C(=O)Cc2cc(NC(=O)Nc3cccc4ccccc34)ccc2O[C@H]1CN(C)S(=O)(=O)c1ccc(Cl)cc1 | inactive |
| CO[C@@H]1CN(C)C(=O)c2cc(NC(C)=O)ccc2OC[C@H](C)N(Cc2ccccc2C(=O)O)C[C@@H]1C | inactive |
| COc1ccc(CN(C)C[C@@H]2Oc3ccc(NC(=O)Nc4ccccc4)cc3C(=O)N([C@@H](C)CO)C[C@H]2C)cc1 | inactive |
| COc1ccc(CN(C)C[C@@H]2Oc3ccc(NC(=O)Nc4ccc(F)cc4)cc3C(=O)N([C@H](C)CO)C[C@H]2C)cc1 | inactive |
| C[C@@H]1CN([C@@H](C)CO)C(=O)c2cc(C3=CCCC3)cnc2O[C@@H]1CN(C)C(=O)Nc1ccc(F)cc1 | inactive |
| COc1ccc(CN(C)C[C@@H]2Oc3ccc(NC(=O)Nc4ccccc4)cc3C(=O)N([C@H](C)CO)C[C@H]2C)cc1 | inactive |
| COc1ccc(CN(C)C[C@@H]2Oc3ccc(NC(=O)NC(C)C)cc3C(=O)N([C@@H](C)CO)C[C@H]2C)cc1 | inactive |
| COc1cccc(S(=O)(=O)N2CCCCN3[C@@H](CO)[C@H](c4ccc(C#CCC(C)C)cc4)[C@@H]3C2)c1 | inactive |
| Cc1noc(C)c1NC(=O)Nc1ccc2c(c1)C(=O)N([C@@H](C)CO)C[C@@H](C)[C@H](CN(C)C(=O)Nc1cccc3ccccc13)O2 | inactive |
| COc1ccc(CN(C)C[C@@H]2Oc3ccc(NC(=O)Nc4ccc(F)cc4)cc3C(=O)N([C@@H](C)CO)C[C@H]2C)cc1 | inactive |
| C/C=C/c1ccc([C@@H]2[C@@H](CO)N3CCCCN(C(=O)Nc4ccc(F)cc4)C[C@H]23)cc1 | inactive |
| COc1ccc(S(=O)(=O)Nc2ccc3c(c2)[C@@H]2C[C@H](CC(=O)NCC4CC4)O[C@H](CO)[C@@H]2O3)cc1 | inactive |
| COc1ccc(CN(C)C[C@@H]2Oc3ccc(NC(=O)Nc4ccc(OC)cc4)cc3C(=O)N([C@H](C)CO)C[C@H]2C)cc1 | inactive |
| CN(C)c1ccc2c(c1)[C@@H]1C[C@@H](CC(=O)NCCN3CCCCC3)O[C@H](CO)[C@@H]1O2 | inactive |
| Cc1noc(C)c1NC(=O)Nc1ccc2c(c1)C(=O)N([C@@H](C)CO)C[C@H](C)[C@@H](CN(C)S(C)(=O)=O)OCCCC[C@@H](C)O2 | inactive |
| COc1ccc(CN(C)C[C@@H]2Oc3ccc(NC(=O)Nc4ccc5c(c4)OCO5)cc3C(=O)N([C@@H](C)CO)C[C@H]2C)cc1 | inactive |
| COc1ccc(S(=O)(=O)N(C)C[C@@H]2Oc3ccc(NC(=O)NC(C)C)cc3CC(=O)N([C@@H](C)CO)C[C@@H]2C)cc1 | inactive |
| CC(C)NC(=O)Nc1ccc2c(c1)C(=O)N([C@H](C)CO)C[C@@H](C)[C@H](CN(C)S(=O)(=O)c1ccc(Cl)cc1)O2 | inactive |
| C[C@H]1CN([C@@H](C)CO)C(=O)Cc2cc(NC(=O)Nc3cccc4ccccc34)ccc2O[C@H]1CN(C)S(=O)(=O)c1ccc(F)cc1 | inactive |
| O=C(NC1CCC1)[C@@H]1[C@@H](CO)[C@@H]2Cn3c(ccc(-c4ccc(F)cc4)c3=O)[C@@H]2N1Cc1ccccn1 | inactive |
| C[C@H](NC(=O)C[C@H]1C[C@H]2c3cc(NC(=O)c4cccnc4)ccc3O[C@H]2[C@@H](CO)O1)c1ccccc1 | inactive |
| COc1ccc(CN(C)C[C@@H]2Oc3ccc(NC(=O)NC(C)C)cc3C(=O)N([C@H](C)CO)C[C@H]2C)cc1 | inactive |
| COc1ccc(-c2ccc3c(c2)O[C@H](CN(C)C(C)=O)[C@H](C)CN([C@@H](C)CO)S3(=O)=O)cc1 | inactive |
| CN(C)c1ccc2c(c1)[C@@H]1C[C@H](CC(=O)NCCN3CCCCC3)O[C@H](CO)[C@@H]1O2 | inactive |
| CN(C)c1ccc2c(c1)[C@@H]1C[C@@H](CC(=O)NCc3cc(F)ccc3F)O[C@H](CO)[C@@H]1O2 | inactive |
